# Experimental data pooled from the literature.
# Lines come from different studies, so protocols differ.
# PIK3C2G: Phosphatidylinositol 3-kinase C2 domain-containing subunit gamma (PIK3C2G, Homo sapiens, UniProt O75747)
# PKN1: Serine/threonine-protein kinase N1 (PKN1, Homo sapiens, UniProt Q16512)
Compound,target,assay,setting,measurement,value
Nc1ncc(-c2nc(N3CCOCC3)nc(N3CCOCC3)n2)c(C(F)F)n1,PIK3C2G,"binding, competition with immobilised ligand",10 µM,remaining binding,0.75%
N#C/C(=C\c1ccc(O)c(O)c1)C(N)=S,PKN1,"enzyme activity, inhibitor",1 µM,activity vs control,69%
CCOC(=O)c1ccc(OC(=O)CCCCCNC(=N)N)cc1,"Matrix metalloproteinase-9 (MMP9, Homo sapiens, UniProt P14780, Q279R)","enzyme activity, inhibitor",10 µM,inhibition,13%
Cc1nn(C)cc1-c1nc2c(N3CCN(Cc4ccc(Cl)cc4)CC3)c(Cl)cnc2[nH]1,"Cyclin-dependent kinase 18 (CDK18, Homo sapiens, UniProt Q07002)","binding, competition with immobilised ligand",1 µM,remaining binding,100%
CN1CCC(C(c2ccccc2)c2ccccc2)CC1,"Histamine H1 receptor (HRH1, Homo sapiens, UniProt P35367)",binding,,koff,0.133 s⁻¹
COC[C@H]1OC(=O)c2coc3c2[C@@]1(C)C1=C(C3=O)[C@@H]2CCC(=O)[C@@]2(C)C[C@H]1OC(C)=O,PKN1,"enzyme activity, inhibitor",1 µM,activity vs control,111%
CN(C)C(=O)COC(=O)Cc1ccc(OC(=O)c2ccc(NC(=N)N)cc2)cc1,"Cathepsin L2 (CTSV, Homo sapiens, UniProt O60911)","enzyme activity, inhibitor",10 µM,inhibition,1%
COc1ccc2c(c1)/C(=C/c1cnc[nH]1)C(=O)N2,PKN1,"enzyme activity, inhibitor",1 µM,activity vs control,55%
COc1ncccc1-c1cnn2ccc(N3CCN(C(=O)OC(C)C)CC3)nc12,PIK3C2G,"binding, competition with immobilised ligand",1 µM,remaining binding,94%
CN1CC[C@]2(C)c3cc(OC(=O)Nc4ccccc4)ccc3N(C)[C@H]12,"Muscarinic acetylcholine receptor M4 (CHRM4, Homo sapiens, UniProt P08173)","ligand displacement, radioligand",10 µM,inhibition,0%
